Measurements from ChEMBL document CHEMBL3112427, “Insights into the mechanism of streptonigrin-induced protein arginine deiminase inactivation” (Bioorg Med Chem, 2014).
Values belong to the compound of their own block, whether it stands above or below them. Active and inactive are the calls of the source. The calls are words filed in the database; no cut-off is given here.

Tests used:
NIH3T3 [1] = assay: Cytotoxicity against mouse NIH/3T3 cells after 3 days by XTT-PMS assay; conditions: NIH3T3, 72 h
[2] = tested on: Protein-arginine deiminase type-4 (Homo sapiens), Q9UM07 [C645A]; assay: Binding affinity to PAD4 C645A mutant (unknown origin) assessed as mass shift of enzyme at 1:10 enzyme to compound ratio preincubated for 1 hr followed by overnight dialysis in double distilled water by MALDI mass spectrometric analysis
Protein-arginine deiminase type-4 (Homo sapiens), Q9UM07 [C645A], sequence (Q9UM07 whole entry C645A): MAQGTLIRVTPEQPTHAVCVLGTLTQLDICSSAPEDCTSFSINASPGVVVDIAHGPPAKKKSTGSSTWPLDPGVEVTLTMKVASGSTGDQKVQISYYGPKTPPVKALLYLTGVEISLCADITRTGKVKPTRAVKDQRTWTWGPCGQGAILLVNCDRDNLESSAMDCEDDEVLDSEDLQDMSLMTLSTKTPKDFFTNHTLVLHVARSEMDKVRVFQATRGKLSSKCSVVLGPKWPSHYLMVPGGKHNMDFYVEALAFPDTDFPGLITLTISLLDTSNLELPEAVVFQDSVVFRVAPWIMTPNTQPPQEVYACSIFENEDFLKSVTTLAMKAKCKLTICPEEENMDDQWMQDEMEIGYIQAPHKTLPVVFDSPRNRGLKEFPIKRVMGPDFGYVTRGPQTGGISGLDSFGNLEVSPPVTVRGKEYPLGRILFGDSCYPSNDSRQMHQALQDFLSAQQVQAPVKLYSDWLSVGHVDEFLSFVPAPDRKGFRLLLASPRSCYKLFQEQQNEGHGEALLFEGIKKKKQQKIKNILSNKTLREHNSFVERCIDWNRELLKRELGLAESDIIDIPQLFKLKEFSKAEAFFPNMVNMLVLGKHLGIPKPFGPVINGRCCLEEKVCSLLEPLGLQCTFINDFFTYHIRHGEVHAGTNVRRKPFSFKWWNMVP

[3] = biological target: T1, Protein-arginine deiminase type-2 (Homo sapiens, UniProt Q9Y2J8); conditions: at 0.1 to 2.5 µM
T1 sequence (Q9Y2J8 whole entry): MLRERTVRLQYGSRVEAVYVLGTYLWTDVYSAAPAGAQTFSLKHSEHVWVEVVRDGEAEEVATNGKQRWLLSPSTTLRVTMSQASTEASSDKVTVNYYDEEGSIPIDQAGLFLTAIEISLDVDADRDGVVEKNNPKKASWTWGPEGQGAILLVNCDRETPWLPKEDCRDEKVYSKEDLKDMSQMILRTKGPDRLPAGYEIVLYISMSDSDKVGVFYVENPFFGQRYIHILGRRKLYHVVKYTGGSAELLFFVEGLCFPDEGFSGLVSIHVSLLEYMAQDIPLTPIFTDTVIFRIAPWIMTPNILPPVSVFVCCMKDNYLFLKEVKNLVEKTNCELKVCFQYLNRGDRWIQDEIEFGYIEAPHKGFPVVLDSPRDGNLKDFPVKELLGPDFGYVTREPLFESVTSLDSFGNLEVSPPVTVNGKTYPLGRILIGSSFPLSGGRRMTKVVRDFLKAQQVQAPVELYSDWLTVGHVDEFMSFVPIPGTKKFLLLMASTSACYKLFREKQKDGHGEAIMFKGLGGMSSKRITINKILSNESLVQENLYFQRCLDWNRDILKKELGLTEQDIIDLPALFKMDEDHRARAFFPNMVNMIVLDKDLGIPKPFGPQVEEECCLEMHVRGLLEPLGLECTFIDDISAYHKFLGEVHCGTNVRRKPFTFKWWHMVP

[4] = biological target: T2, Protein-arginine deiminase type-4 (Homo sapiens, UniProt Q9UM07)
T2 sequence (Q9UM07 whole entry): as the sequence (Q9UM07 whole entry C645A) above, with A645C counted along it

[5] = biological target: T2, Protein-arginine deiminase type-4; assay: Binding affinity to recombinant wild-type PAD4 (unknown origin) assessed as mass shift of enzyme at 1:10 enzyme to compound ratio preincubated for 1 hr followed by overnight dialysis in double distilled water by MALDI mass spectrometric analysis in presence of catalase
[6] = biological target: T1, Protein-arginine deiminase type-2; assay: Inhibition of recombinant wild-type PAD2 (unknown origin) using N-alpha-Benzoyl-L-arginine ethyl ester as substrate preincubated for 15 mins followed by substrate addition measured after 15 mins by COLDER assay
[7] = biological target: T2, Protein-arginine deiminase type-4; conditions: 0.5 uM
[8] = biological target: T3, Protein-arginine deiminase type-3 (Homo sapiens, UniProt Q9ULW8); assay: Inhibition of recombinant wild-type PAD3 (unknown origin) using N-alpha-Benzoyl-L-arginine amide as substrate preincubated for 15 mins followed by substrate addition measured after 15 mins by COLDER assay
T3 sequence (Q9ULW8 whole entry): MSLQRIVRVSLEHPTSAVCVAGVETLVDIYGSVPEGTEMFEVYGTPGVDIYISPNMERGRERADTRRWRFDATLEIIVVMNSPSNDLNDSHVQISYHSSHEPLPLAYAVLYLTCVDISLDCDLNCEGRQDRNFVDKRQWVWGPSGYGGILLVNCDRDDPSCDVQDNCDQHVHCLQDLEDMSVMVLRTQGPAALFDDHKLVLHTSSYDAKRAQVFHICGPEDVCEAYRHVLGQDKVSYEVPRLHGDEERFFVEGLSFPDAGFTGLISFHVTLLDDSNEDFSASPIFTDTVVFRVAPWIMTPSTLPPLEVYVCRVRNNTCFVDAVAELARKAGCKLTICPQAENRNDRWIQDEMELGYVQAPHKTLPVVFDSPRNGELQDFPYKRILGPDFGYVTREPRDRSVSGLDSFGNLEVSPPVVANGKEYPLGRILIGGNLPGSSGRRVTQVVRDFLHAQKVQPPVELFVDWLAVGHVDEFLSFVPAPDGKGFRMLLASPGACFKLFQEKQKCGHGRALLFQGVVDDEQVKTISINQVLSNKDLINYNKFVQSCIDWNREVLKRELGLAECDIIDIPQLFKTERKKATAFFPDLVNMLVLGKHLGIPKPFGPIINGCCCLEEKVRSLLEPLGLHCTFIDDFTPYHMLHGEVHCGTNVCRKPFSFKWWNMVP

[9] = biological target: T2, Protein-arginine deiminase type-4; assay: Competitive inhibition of recombinant wild-type PAD4 (unknown origin) at 1 to 50 uM by fluorescence polarization-ABPP assay in presence of RFA; conditions: in the assay text read “gel-based competitive ABPP assay” for “fluorescence polarization-ABPP assay”
How it was run: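 Wild-type PAD4 (2 µM final) labelled with RFA (10 µM final) plus 10 mM calcium in the presence of competitor (0–50 µM final). Quenched with SDS loading buffer, boiled 20 min, run on 12% SDS-PAGE; in-gel fluorescence imaged and quantified.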

[10] = biological target: T4, Protein-arginine deiminase type-1 (Homo sapiens, UniProt Q9ULC6); assay: Inhibition of recombinant wild-type PAD1 (unknown origin) using N-alpha-Benzoyl-L-arginine amide as substrate preincubated for 15 mins followed by substrate addition measured after 15 mins by COLDER assay
T4 sequence (Q9ULC6 whole entry): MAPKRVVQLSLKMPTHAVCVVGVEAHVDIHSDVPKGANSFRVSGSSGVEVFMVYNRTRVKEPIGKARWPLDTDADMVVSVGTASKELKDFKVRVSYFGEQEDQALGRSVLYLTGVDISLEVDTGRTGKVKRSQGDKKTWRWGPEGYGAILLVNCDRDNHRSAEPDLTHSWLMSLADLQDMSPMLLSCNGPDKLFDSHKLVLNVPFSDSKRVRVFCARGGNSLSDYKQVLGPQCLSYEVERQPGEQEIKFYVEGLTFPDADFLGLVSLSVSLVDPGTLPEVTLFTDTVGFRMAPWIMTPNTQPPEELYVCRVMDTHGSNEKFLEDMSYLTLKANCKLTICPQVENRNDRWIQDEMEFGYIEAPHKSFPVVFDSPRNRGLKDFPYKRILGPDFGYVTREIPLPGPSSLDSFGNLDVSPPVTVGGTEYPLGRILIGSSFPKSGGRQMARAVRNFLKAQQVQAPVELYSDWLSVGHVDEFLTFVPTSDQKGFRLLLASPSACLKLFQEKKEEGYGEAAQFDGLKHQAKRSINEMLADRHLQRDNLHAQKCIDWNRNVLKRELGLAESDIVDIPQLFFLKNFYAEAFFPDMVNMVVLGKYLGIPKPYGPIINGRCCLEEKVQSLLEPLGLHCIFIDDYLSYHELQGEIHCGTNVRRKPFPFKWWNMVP

[11] = biological target: T1, Protein-arginine deiminase type-2
[12] = tested on: Protein-arginine deiminase type-4 (Homo sapiens), Q9UM07 [C645A]; assay: Binding affinity to PAD4 C645A mutant (unknown origin) assessed as mass shift of enzyme at 1:10 enzyme to compound ratio preincubated for 1 hr followed by overnight dialysis in double distilled water by MALDI mass spectrometric analysis in presence of superoxide dismutase
[13] = biological target: T1, Protein-arginine deiminase type-2; assay: Inhibition of recombinant wild-type PAD2 (unknown origin) using N-alpha-Benzoyl-L-arginine ethyl ester as substrate preincubated for 10 mins followed by substrate addition measured after 15 mins by COLDER assay
[14] = biological target: T1, Protein-arginine deiminase type-2; assay: Binding affinity to recombinant wild-type PAD2 (unknown origin) assessed as mass shift of enzyme at 1:10 enzyme to compound ratio preincubated for 1 hr followed by overnight dialysis in double distilled water by MALDI mass spectrometric analysis
[15] = biological target: T2, Protein-arginine deiminase type-4; assay: Inhibition of recombinant wild-type PAD4 (unknown origin) using N-alpha-Benzoyl-L-arginine ethyl ester as substrate preincubated for 10 mins followed by substrate addition measured after 15 mins by COLDER assay
[16] = biological target: T2, Protein-arginine deiminase type-4; assay: Binding affinity to recombinant wild-type PAD4 (unknown origin) assessed as mass shift of enzyme at 1:10 enzyme to compound ratio preincubated for 1 hr followed by overnight dialysis in double distilled water by MALDI mass spectrometric analysis
NIH3T3 [17] = assay: Cytotoxicity against mouse NIH/3T3 cells assessed as cell viability at 10 uM after 3 days by XTT-PMS assay relative to control; type: cell-based; conditions: nih3t3, 72 h
How it was run: (§1)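 U2OS or NIH 3T3 cells (2.5 × 10^4 cells/mL) plated in 48-well format (n=4) and dosed with 10 µM compound for 3 days. XTT-PMS activated reagent then added for 4 h of colour development; formazan absorbance read at 475 nm.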

U2OS [18] = assay: Cytotoxicity against human U2OS cells assessed as cell viability at 10 uM after 3 days by XTT-PMS assay relative to control; type: functional; conditions: for viability at 10 µM: 72 h, read-out: Activity; how it was run: as §1
[19] = biological target: T2, Protein-arginine deiminase type-4; assay: Inhibition of recombinant wild-type PAD4 (unknown origin) using N-alpha-Benzoyl-L-arginine ethyl ester as substrate preincubated for 15 mins followed by substrate addition measured after 15 mins by COLDER assay
U2OS [20] = assay: Cytotoxicity against human U2OS cells after 3 days by XTT-PMS assay; conditions: 72 h
[21] = biological target: T2, Protein-arginine deiminase type-4; assay: Binding affinity to recombinant wild-type PAD4 (unknown origin) assessed as mass shift of enzyme at 1:10 enzyme to compound ratio preincubated for 1 hr followed by overnight dialysis in double distilled water by MALDI mass spectrometric analysis in presence of superoxide dismutase
[22] = tested on: Protein-arginine deiminase type-4 (Homo sapiens), Q9UM07 [C645A]; assay: Binding affinity to PAD4 C645A mutant (unknown origin) assessed as mass shift of enzyme at 1:10 enzyme to compound ratio preincubated for 1 hr followed by overnight dialysis in double distilled water by MALDI mass spectrometric analysis in presence of catalase
[23] = tested on: Protein-arginine deiminase type-2 (Homo sapiens), Q9Y2J8 [C647A]; assay: Binding affinity to PAD2 C647A mutant (unknown origin) assessed as mass shift of enzyme at 1:10 enzyme to compound ratio preincubated for 1 hr followed by overnight dialysis in double distilled water by MALDI mass spectrometric analysis
Protein-arginine deiminase type-2 (Homo sapiens), Q9Y2J8 [C647A], sequence (Q9Y2J8 whole entry C647A): as the sequence (Q9Y2J8 whole entry) above, with C647A counted along it

[24] = biological target: T5, Protein-arginine deiminase type-3 (Homo sapiens) (UniProt Q9ULW8); assay: Irreversible inhibition of recombinant wild-type PAD3 (unknown origin) using N-alpha-Benzoyl-L-arginine amide as substrate assessed as residual activity at 170-fold excess of compound after 1 hr by dialysis method
T5 sequence (whole entry): T3 sequence (Q9ULW8 whole entry)

[25] = biological target: T2, Protein-arginine deiminase type-4; assay: Irreversible inhibition of recombinant wild-type PAD4 (unknown origin) using N-alpha-Benzoyl-L-arginine ethyl ester as substrate assessed as residual activity at 170-fold excess of compound after 1 hr by dialysis method
How it was run: (§2)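 Wild-type PAD2 or PAD4 (0.6 µM final) incubated 1 h with compound (170-fold excess) or no compound in Reaction Buffer, then dialysed 20 h against Long-Term Storage Buffer (Tris-HCl pH 7.6, 1 mM EDTA, 500 mM NaCl, 2 mM DTT, 10% glycerol). Residual activity measured with 10 mM BAEE, quenched in liquid N2, and expressed relative to separately dialysed untreated enzyme (100%).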

[26] = biological target: T6, Protein-arginine deiminase type-1 (Homo sapiens) (UniProt Q9ULC6); assay: Irreversible inhibition of recombinant wild-type PAD1 (unknown origin) using N-alpha-Benzoyl-L-arginine amide as substrate assessed as residual activity at 170-fold excess of compound after 1 hr by dialysis method
T6 sequence (whole entry): T4 sequence (Q9ULC6 whole entry)

[27] = biological target: T1, Protein-arginine deiminase type-2; assay: Irreversible inhibition of recombinant wild-type PAD2 (unknown origin) using N-alpha-Benzoyl-L-arginine ethyl ester as substrate assessed as residual activity at 170-fold excess of compound after 1 hr by dialysis method; how it was run: as §2

Compound: NC1=CC(=O)c2cccnc2C1=O
EC50 (NIH3T3 [1]): 1100 nM
IC50 [6]: 740 nM
IC50 [8]: 170 nM
IC50 [10]: 960 nM
Activity (NIH3T3 [17]): <= 30%
viability at 10 µM (U2OS [18]): ≤ 30%
IC50 [19]: 1000 nM
EC50 (U2OS [20]): 800 nM

Compound: COC1=C(N)C(=O)c2nc(-c3nc(C(=O)O)c(C)c(-c4ccc(OC)c(OC)c4O)c3N)ccc2C1=O [STREPTONIGRIN]
Activity [2]: Active
inhibition [3]: Active
Activity [5]: Active
IC50 [6]: 26100 nM
IC50 [8]: 430 nM
inhibition [9]: Active
IC50 [10]: 48300 nM
Activity [12]: Active
Activity [14]: Active
Activity [16]: Active
Activity [21]: Active
Activity [22]: Active
Activity [23]: Active

Compound: NC1=C(Br)C(=O)c2cccnc2C1=O
Activity (NIH3T3 [17]): <= 30%
viability at 10 µM (U2OS [18]): ≤ 30%

Compound: COC1=C(Br)C(=O)c2ncccc2C1=O
IC50 [6]: 6320 nM
IC50 [8]: 4400 nM
IC50 [10]: 4550 nM
Activity (NIH3T3 [17]): Active
Activity (U2OS [18]): Active
IC50 [19]: 3300 nM

Continued, in another order:

Activity [2]: Active
inhibition [3]: Active
Kinact [4]: 0.12 min⁻¹
Activity [5]: Active
IC50 [6]: 320 nM
inhibition [7]: Active
IC50 [8]: 130 nM
inhibition [9]: Active
IC50 [10]: 950 nM
Kinact [11]: 0.07 min⁻¹
Activity [12]: Active
Ki [13]: 8.08 µM
Activity [14]: Active
Ki [15]: 20.1 µM
Activity [16]: Active
IC50 [19]: 640 nM
Activity [21]: Active
Activity [22]: Active
Activity [23]: Active
Compound: NC1=CC(=O)c2ccc(-c3ccccn3)nc2C1=O
EC50 (NIH3T3 [1]): 600 nM
Activity (NIH3T3 [17]): <= 30%
viability at 10 µM (U2OS [18]): ≤ 30%
EC50 (U2OS [20]): 400 nM

Activity [2]: Active
Activity [24]: inactive
Activity [25]: inactive
inhibition [3]: Active
Activity [26]: inactive
Activity [27]: inactive
Activity [5]: Active
IC50 [6]: 200 nM
IC50 [8]: 710 nM
inhibition [9]: Active
IC50 [10]: 70 nM
Activity [12]: Active
Activity [14]: Active
Activity [16]: Active
Activity [21]: Active
Activity [22]: Active
Activity [23]: Active
Compound: NC1=CC(=O)c2ccc(-c3cccc(C(=O)O)n3)nc2C1=O
EC50 (NIH3T3 [1]): 61700 nM
Activity (NIH3T3 [17]): Active
Activity (U2OS [18]): Active
EC50 (U2OS [20]): 58300 nM
